From ChEMBL document CHEMBL2086318, “Synthesis and in vitro antimycobacterial activity of 2-methoxybenzanilides and their thioxo analogues” (Eur J Med Chem, 2012)
Values after ≈ are worked out from the molar mass of the structure shown.

Columns and labels:
Format in all cases: functional
[1] = system: Mycobacterium kansasii; assay: Antimycobacterial activity against Mycobacterium kansasii My 6509/96 clinical isolate after 21 days by micromethod; settings: My 6509/96, 504 h
[2] = system: Mycobacterium kansasii; assay: Antimycobacterial activity against Mycobacterium kansasii My 6509/96 clinical isolate after 14 days by micromethod; settings: My 6509/96, 336 h
[3] = system: Mycobacterium avium; assay: Antimycobacterial activity against Mycobacterium avium My 330/88 after 21 days by micromethod; settings: My 330/88, 504 h
[4] = system: Mycobacterium kansasii; assay: Antimycobacterial activity against Mycobacterium kansasii My 235/80 after 21 days by micromethod; settings: My 235/80, 504 h
[5] = system: Mycobacterium kansasii; assay: Antimycobacterial activity against Mycobacterium kansasii My 235/80 after 14 days by micromethod; settings: My 235/80, 336 h
[6] = system: Mycobacterium kansasii; assay: Antimycobacterial activity against Mycobacterium kansasii My 235/80 after 7 days by micromethod; settings: My 235/80, 168 h
[7] = system: Mycobacterium avium; assay: Antimycobacterial activity against Mycobacterium avium My 330/88 after 14 days by micromethod; settings: My 330/88, 336 h
[8] = system: Mycobacterium kansasii; assay: Antimycobacterial activity against Mycobacterium kansasii My 6509/96 clinical isolate after 7 days by micromethod; settings: My 6509/96, 168 h
[9] = system: Mycobacterium tuberculosis; assay: Antimycobacterial activity against Mycobacterium tuberculosis My 331/88 after 21 days by micromethod; settings: My 331/88, 504 h
Method in brief: (§1)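 MIC by micromethod at 37 °C, read after 14 and 21 days. Inocula were M. tuberculosis My 331/88 at 10^-3 dilution and M. avium My 330/88 at 10^-5 dilution. Compounds added in DMSO across 1000, 500, 250, 125, 62.5, 32, 16, 8, 4, 2, 1 and 0.5; isoniazid standard in sterile water. MIC taken as the lowest concentration inhibiting growth.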

[10] = system: Mycobacterium tuberculosis; assay: Antimycobacterial activity against Mycobacterium tuberculosis My 331/88 after 14 days by micromethod; settings: My 331/88, 336 h; method in brief: as §1

| SMILES | MIC [1] | MIC [2] | MIC [3] | MIC [4] | MIC [5] | MIC [6] | MIC [7] | MIC [8] | MIC [9] | MIC [10] |
| --- | --- | --- | --- | --- | --- | --- | --- | --- | --- | --- |
| COc1ccc(Cl)cc1C(=O)Nc1cccc(C(F)(F)F)c1 | 16 µM (≈ 5.28 µg/mL) | 4 µM (≈ 1.32 µg/mL) | 125 µM (≈ 41.2 µg/mL) | 16 µM (≈ 5.28 µg/mL) | 4 µM (≈ 1.32 µg/mL) | 4 µM (≈ 1.32 µg/mL) | 125 µM (≈ 41.2 µg/mL) | 4 µM (≈ 1.32 µg/mL) | 16 µM (≈ 5.28 µg/mL) | 4 µM (≈ 1.32 µg/mL) |
| COc1ccc(Cl)cc1C(=S)Nc1ccc(Cl)c(Cl)c1 | 125 µM (≈ 43.3 µg/mL) | 125 µM (≈ 43.3 µg/mL) | 62.5 µM (≈ 21.7 µg/mL) | 62.5 µM (≈ 21.7 µg/mL) | 62.5 µM (≈ 21.7 µg/mL) | 32 µM (≈ 11.1 µg/mL) | 32 µM (≈ 11.1 µg/mL) | 62.5 µM (≈ 21.7 µg/mL) | 8 µM (≈ 2.77 µg/mL) | 8 µM (≈ 2.77 µg/mL) |
| O=C(Nc1ccc(Cl)cc1)c1ccc(Cl)cc1O | – | – | 8 µM (≈ 2.26 µg/mL) | 8 µM (≈ 2.26 µg/mL) | 4 µM (≈ 1.13 µg/mL) | – | 8 µM (≈ 2.26 µg/mL) | – | 4 µM (≈ 1.13 µg/mL) | 4 µM (≈ 1.13 µg/mL) |
| O=C(Nc1ccc(Cl)c(Cl)c1)c1ccc(Cl)cc1O | – | – | 16 µM (≈ 5.07 µg/mL) | 8 µM (≈ 2.53 µg/mL) | 8 µM (≈ 2.53 µg/mL) | – | 16 µM (≈ 5.07 µg/mL) | – | 4 µM (≈ 1.27 µg/mL) | 4 µM (≈ 1.27 µg/mL) |
| COc1ccc(Cl)cc1C(=O)Nc1cccc([N+](=O)[O-])c1 | 125 µM (≈ 38.3 µg/mL) | 125 µM (≈ 38.3 µg/mL) | 250 µM (≈ 76.7 µg/mL) | 125 µM (≈ 38.3 µg/mL) | 125 µM (≈ 38.3 µg/mL) | 125 µM (≈ 38.3 µg/mL) | 250 µM (≈ 76.7 µg/mL) | 125 µM (≈ 38.3 µg/mL) | 125 µM (≈ 38.3 µg/mL) | 125 µM (≈ 38.3 µg/mL) |
| COc1ccc(Cl)cc1C(=S)Nc1cccc(Cl)c1 | 32 µM (≈ 9.99 µg/mL) | 16 µM (≈ 5 µg/mL) | 32 µM (≈ 9.99 µg/mL) | 16 µM (≈ 5 µg/mL) | 16 µM (≈ 5 µg/mL) | 8 µM (≈ 2.5 µg/mL) | 32 µM (≈ 9.99 µg/mL) | 16 µM (≈ 5 µg/mL) | 16 µM (≈ 5 µg/mL) | 16 µM (≈ 5 µg/mL) |
| O=C(Nc1ccc(Cl)cc1)c1cc(Cl)ccc1O | – | – | 8 µM (≈ 2.26 µg/mL) | 8 µM (≈ 2.26 µg/mL) | 8 µM (≈ 2.26 µg/mL) | – | 8 µM (≈ 2.26 µg/mL) | – | 4 µM (≈ 1.13 µg/mL) | 4 µM (≈ 1.13 µg/mL) |
| COc1cc(Cl)ccc1C(=O)Nc1ccc([N+](=O)[O-])cc1 | 125 µM (≈ 38.3 µg/mL) | 125 µM (≈ 38.3 µg/mL) | 250 µM (≈ 76.7 µg/mL) | 250 µM (≈ 76.7 µg/mL) | 250 µM (≈ 76.7 µg/mL) | 125 µM (≈ 38.3 µg/mL) | 250 µM (≈ 76.7 µg/mL) | 125 µM (≈ 38.3 µg/mL) | 250 µM (≈ 76.7 µg/mL) | 250 µM (≈ 76.7 µg/mL) |
| O=C(Nc1ccc(Cl)c(Cl)c1)c1cc(Cl)ccc1O | – | – | 16 µM (≈ 5.07 µg/mL) | 4 µM (≈ 1.27 µg/mL) | 4 µM (≈ 1.27 µg/mL) | – | 16 µM (≈ 5.07 µg/mL) | – | 8 µM (≈ 2.53 µg/mL) | 4 µM (≈ 1.27 µg/mL) |
| COc1cc(Cl)ccc1C(=O)Nc1cccc(Cl)c1 | 125 µM (≈ 37 µg/mL) | 62.5 µM (≈ 18.5 µg/mL) | 32 µM (≈ 9.48 µg/mL) | 32 µM (≈ 9.48 µg/mL) | 32 µM (≈ 9.48 µg/mL) | 8 µM (≈ 2.37 µg/mL) | 8 µM (≈ 2.37 µg/mL) | 62.5 µM (≈ 18.5 µg/mL) | 125 µM (≈ 37 µg/mL) | 125 µM (≈ 37 µg/mL) |
| COc1ccc(Cl)cc1C(=S)Nc1cccc(C(F)(F)F)c1 | 16 µM (≈ 5.53 µg/mL) | 16 µM (≈ 5.53 µg/mL) | 32 µM (≈ 11.1 µg/mL) | 16 µM (≈ 5.53 µg/mL) | 16 µM (≈ 5.53 µg/mL) | 8 µM (≈ 2.77 µg/mL) | 32 µM (≈ 11.1 µg/mL) | 8 µM (≈ 2.77 µg/mL) | 16 µM (≈ 5.53 µg/mL) | 16 µM (≈ 5.53 µg/mL) |
| COc1ccc(Cl)cc1C(=S)Nc1cccc([N+](=O)[O-])c1 | 250 µM (≈ 80.7 µg/mL) | 250 µM (≈ 80.7 µg/mL) | 250 µM (≈ 80.7 µg/mL) | 250 µM (≈ 80.7 µg/mL) | 250 µM (≈ 80.7 µg/mL) | 62.5 µM (≈ 20.2 µg/mL) | 250 µM (≈ 80.7 µg/mL) | 62.5 µM (≈ 20.2 µg/mL) | 250 µM (≈ 80.7 µg/mL) | 250 µM (≈ 80.7 µg/mL) |
| COc1ccc(Cl)cc1C(=O)Nc1cccc(Cl)c1 | 250 µM (≈ 74 µg/mL) | 250 µM (≈ 74 µg/mL) | 250 µM (≈ 74 µg/mL) | 250 µM (≈ 74 µg/mL) | 250 µM (≈ 74 µg/mL) | 62.5 µM (≈ 18.5 µg/mL) | 250 µM (≈ 74 µg/mL) | 125 µM (≈ 37 µg/mL) | 250 µM (≈ 74 µg/mL) | 250 µM (≈ 74 µg/mL) |
| O=C(Nc1ccc([N+](=O)[O-])cc1)c1cc(Cl)ccc1O | – | – | 8 µM (≈ 2.34 µg/mL) | 4 µM (≈ 1.17 µg/mL) | 4 µM (≈ 1.17 µg/mL) | – | 8 µM (≈ 2.34 µg/mL) | – | 8 µM (≈ 2.34 µg/mL) | 4 µM (≈ 1.17 µg/mL) |
| COc1cc(Cl)ccc1C(=O)Nc1cccc(C(F)(F)F)c1 | 125 µM (≈ 41.2 µg/mL) | 125 µM (≈ 41.2 µg/mL) | 125 µM (≈ 41.2 µg/mL) | 250 µM (≈ 82.4 µg/mL) | 250 µM (≈ 82.4 µg/mL) | 125 µM (≈ 41.2 µg/mL) | 125 µM (≈ 41.2 µg/mL) | 125 µM (≈ 41.2 µg/mL) | 250 µM (≈ 82.4 µg/mL) | 250 µM (≈ 82.4 µg/mL) |
| NNC(=O)c1ccncc1 [ISONIAZID] | 4 µM (≈ 0.549 µg/mL) | 4 µM (≈ 0.549 µg/mL) | 250 µM (≈ 34.3 µg/mL) | 250 µM (≈ 34.3 µg/mL) | 200 µM (≈ 27.4 µg/mL) | > 250 µM | 200 µM (≈ 27.4 µg/mL) | 4 µM (≈ 0.549 µg/mL) | 0.5 µM (≈ 0.0686 µg/mL) | 0.5 µM (≈ 0.0686 µg/mL) |
| COc1ccc(Cl)cc1C(=S)Nc1ccc([N+](=O)[O-])cc1 | 250 µM (≈ 80.7 µg/mL) | 250 µM (≈ 80.7 µg/mL) | 250 µM (≈ 80.7 µg/mL) | 250 µM (≈ 80.7 µg/mL) | 250 µM (≈ 80.7 µg/mL) | 125 µM (≈ 40.3 µg/mL) | 250 µM (≈ 80.7 µg/mL) | 125 µM (≈ 40.3 µg/mL) | 32 µM (≈ 10.3 µg/mL) | 32 µM (≈ 10.3 µg/mL) |
